In brackets after ≈: the same amount, converted by molar mass. Activity calls are given as the source filed them. The calls are words filed in the database; no cut-off is given here.
Tests used:
[1] = tested on: Caenorhabditis elegans; test: Toxicity in Caenorhabditis elegans AU37 at 6.25 to 100 ug/ml after 2 days; type: organism-based; conditions: in vivo, 48 h
Procedure, shortened: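 Nematodes placed in medium containing a range of compound concentrations, held at 25 ℃ for 2 d, checked daily and photographed on day 2.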

[2] = tested on: Candida albicans; test: Antibiofilm activity against Candida albicans SC5314 assessed as disruption of biofilm formation at 6.4 ug/ml; type: functional, organism-based
[3] = tested on: Candida albicans; test: Antibiofilm activity against Candida albicans SC5314 assessed as disruption of biofilm formation at 0.8 ug/ml after 24 hrs by scanning electron microscopic analysis; type: functional, organism-based
Procedure, shortened: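 Biofilm SEM: cells adhered to poly-L-lysine-coated glass disks, 90 min static at 37°C; non-adherent cells removed, then grown in fresh RPMI 1640 with compound at 37°C for 24 h. Fixed in 2% glutaraldehyde in 0.15 M sodium cacodylate (pH 7.2) for 2 h, graded ethanol dehydration, dried 1 h, gold-coated and imaged by SEM.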

[4] = tested on: Candida albicans; test: Antibiofilm activity against Candida albicans SC5314 assessed down regulation of EFG1 gene at 0.4 ug/ml after 1 hr by qRT-PCR analysis; type: functional, organism-based
Procedure, shortened: (§1)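 Biofilm grown in dishes with 0.4 µg/mL compound or DMSO control for 1 h; total RNA isolated and transcripts quantified by real-time RT-PCR. Normalized to 18S rRNA, expressed as fold change vs untreated SC5314. Mean ± SD of three independent experiments.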

[5] = tested on: Candida albicans; test: Antibiofilm activity against Candida albicans SC5314 assessed down regulation of CYR1 gene at 0.4 ug/ml after 1 hr by qRT-PCR analysis; type: functional, organism-based; procedure, shortened: as §1
[6] = tested on: Candida albicans; test: Antibiofilm activity against Candida albicans SC5314 assessed inhibition of yeast-to-hypha morphological transition at 0.5 ug/ml after 3 hrs; type: functional, organism-based
Procedure, shortened: (§2)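 Yeast-to-hypha transition in YPD with 10% (v/v) FBS across compound concentrations; cell morphology photographed after 3 h at 37°C.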

[7] = tested on: Nannizzia gypsea; test: Antifungal activity against Microsporum gypseum Cmccfmza after 24 hrs by spectrophotometric analysis; type: functional
Procedure, shortened: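 Broth microdilution in RPMI 1640, inoculum 5×10^3 CFU/mL, compounds from 6.4 mg/mL DMSO stocks, 35 ℃ for 24 h. Growth read as OD600; MIC80 taken as lowest concentration giving 80% growth inhibition. Triplicate.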

[8] = tested on: Candida albicans; test: Antibiofilm activity against Candida albicans SC5314 assessed down regulation of ALS3 gene at 0.4 ug/ml after 1 hr by qRT-PCR analysis; type: functional, organism-based; procedure, shortened: as §1
[9] = tested on: Candida albicans; test: Antibiofilm activity against Candida albicans SC5314 cultured in RPMI 1640 media assessed inhibition of yeast-to-hypha morphological transition after 3 hrs; type: functional, organism-based
Procedure, shortened: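 Hyphal induction in Lee's (pH 6.8), Spider, SLAD or RPMI 1640 medium with compound; morphology assessed by microscopy.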

[10] = tested on: Candida albicans; test: Antibiofilm activity against Candida albicans SC5314 cultured in YPD media containing 10% FBS assessed inhibition of yeast-to-hypha morphological transition after 3 hrs; type: functional, organism-based; procedure, shortened: as §2
[11] = tested on: Candida albicans; test: Antibiofilm activity against Candida albicans SC5314 assessed as disruption of biofilm formation at 12.8 ug/ml; type: functional, organism-based

Row | Compound | Activity [1] | Activity [2] | Activity [3] | Activity [4] | Activity [5] | Activity [6] | MIC80 [7] | Activity [8] | Activity [9] | Activity [10] | Activity [11]
1 | CCc1ccnc2c1C(=O)c1sc([N+](=O)[O-])cc1C2=O | Non-Toxic | Active | Active | Active | Active | Active | 2 µg/mL (≈ 6.94 µM) | Active | Dose-dependent effect | Dose-dependent effect | 
2 | CCCc1ccnc2c1C(=O)c1sc([N+](=O)[O-])cc1C2=O | Non-Toxic |  | Active | Active | Active | Active | 2 µg/mL (≈ 6.62 µM) | Active | Dose-dependent effect | Dose-dependent effect | Active
